Measured values from the RNAGym collection of RNA variant scans (doi:10.1126/science.aae0568).
This sample holds only a part of the variants without activity.

B1: tRNA (parent)
chain: GUUCCGUUGGCGUAAUGGUAACGCGUCUCCCUCCUAAGGAGAAGACUGCGGGUUCGAGUCCCGUACGGAACG

Variants of: B1
Assay: yeast fitness relative to wild type (ratio to wild type); higher = fitter; tRNA-Arg(CCU), competitive growth, 37 C, YPD
Outline: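 Start and end populations of a pooled competition were compared by 100-nucleotide paired-end sequencing of gene amplicons. The Saccharomyces cerevisiae strains carried tRNA-Arg(CCU) gene variants at the native genomic locus, synthesised with a 3% per-site mutation rate at 69 sites, and competed in YPD at 37°C for 24 hours in six parallel replicates. Darwinian fitness relative to wild type was based on the change in genotype frequencies. Genotypes required ≥ 100 starting reads, and estimates < 0.5 were set to 0.5.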

Variant	yeast fitness
C22G G39A A70G	0.599
C22A G23C C30U C66G	≤ 0.5
C22G C27G C29G C34A A43U A65U	≤ 0.5
C22G A42G G48C A65U	≤ 0.5
C22G C34G A40C A69U	0.769
C22G G23C C27A U28C U32C	≤ 0.5
C22A C33G A43C A69C	≤ 0.5
C22A C46A	0.83
C22G A43U C46G	≤ 0.5
C22A C66U	0.982
C22A G39C A43U U53C	0.723
C22G C31G C66U A69C	0.528
C22G C33U A36C A40U	0.665
C22G G52A U64C	0.537
C22G C30U C34U A43G	≤ 0.5
C22G C27G C31G C61G	0.575
C22G G23C G39A A45C C49U C61U G68A	≤ 0.5
C22G C60G	0.621
C22A C55U A65U	≤ 0.5
C22G G51A A57U	≤ 0.5
C22A U26A C29G C34G A65G A69C	≤ 0.5
C22G C24U C29U C30G G63C	≤ 0.5
C22A U28G C49A C61A	≤ 0.5
C22G C66A	0.704

Variant	yeast fitness
C22G C27A C46U	0.539
C22G C29G G44C G56A A57G G67U A70C	≤ 0.5
C22G C24G C29U C33U A37C G52A C61U	≤ 0.5
C22A G52A	0.637
C22A G52C	0.665
C22G G52A C55U	≤ 0.5
C22A U26A U54C C61A	0.612
C22G A69C A70G	0.632
C22G C55U A57U	≤ 0.5
C22G A45C A65C	≤ 0.5
C22G C49U C60A	≤ 0.5
C22G C34U C49U C55G C62U	≤ 0.5
C22G G25C A37G A65U	0.576
C22G C24U C29U C30G U53A U54A	≤ 0.5
C22G C27U G68A	0.623
C22G C55G	0.585
C22G C55A	0.712
C22G C34U A69U	0.573
C22G C49G G68A	0.529
C22G G25A G50U	0.593
C22G C27G C31G C61G A69C	≤ 0.5
C22G A57U C66U	0.524
C22G A45U U47A	≤ 0.5
C22A U47A G48A A70G	≤ 0.5

Variant	yeast fitness
C22G C62G A65U	0.534
C22G C24G G50A A69C	0.574
C22G A43C A70U	0.593
C22G C62A	0.787
C22G C31G C61A	≤ 0.5
C22A G23A C33U C34G G51A	≤ 0.5
C22G C49A G56C G58C C60A	≤ 0.5
C22G C27G C31G A37G C61G A69U	0.758
C22G C24U C31U A40U U59A C61A	≤ 0.5
C22G A45U C49G A65U	≤ 0.5
C22A U26C U47C A57G C66A	0.565
C22G C27G A43U A45C U54A	≤ 0.5
C22G G25A C61U	0.647
C22G C33A C49G	0.592
C22A U28A C30A	0.72
C22G C34G	0.612
C22G C34A	0.757
C22G C29U C31A	≤ 0.5
C22A C34G A37C	≤ 0.5
C22G A40U U54A	≤ 0.5
C22G A36G A37C C46A C49G U64G	≤ 0.5
C22G A37C U54C	≤ 0.5
C22G A43C A45U G52A	≤ 0.5
C22A U47A A65U	≤ 0.5

Variant	yeast fitness
C22A U47A A65G	0.573
C22G C27G U59C C62U U64C G68U	≤ 0.5
C22G C24A C61G C66A	≤ 0.5
C22G C30U C49A A57U C61U	0.548
C22G G51C G58A	≤ 0.5
C22A U35A A70U	≤ 0.5
C22A C46U C49G	0.527
C22G G23C A42U	0.573
C22G A36C U47A C66G	≤ 0.5
C22G C29G A36C G39C C46G G52A G67C	≤ 0.5
C22A G23C C34U A36G A40U G63A	≤ 0.5
C22G C46A C62U G63A	0.651
C22G A37C	0.721
C22A U32G A37U	≤ 0.5
C22G C49U A65G	0.785
C22A G48A C49U G50A G51C A70C	≤ 0.5
C22G C62U A69U	0.591
C22G C31G G58C G67C	≤ 0.5
C22G A70U	1.01
C22G A70C	0.963
C22G C27G C29G C34A A43U U54C A65U	≤ 0.5
C22G G50U	0.873
C22G C27U	0.884
C22G C27A	0.604

Variant	yeast fitness
C22G C29A U53A	≤ 0.5
C22G C30A G51A	≤ 0.5
C22A G25C	1.05
C22G C27G C31G A57U	≤ 0.5
C22G G48C	0.811
C22G A65U	1.03
C22G A65G	0.932
C22G G51C	0.738
C22G G51A	0.749
C22G G23C A43C G50C A70U	0.517
C22G A57U G63C	≤ 0.5
C22G C29G G51A	0.536
C22G C29G G51C	≤ 0.5
C22A G41A G50A	≤ 0.5
C22A U28C	0.852
C22A U28G	0.625
C22A C46G A70C	0.57
C22A U28A U47G	≤ 0.5
C22G C30U C49G	≤ 0.5
C22A C33G A43C U64C	0.534
C22G C31A	0.78
C22G C31G	0.745
C22G C31U	1
C22G C31G A57U	≤ 0.5

Variant	yeast fitness
C22G C24U A37C G51C C55U A70U	≤ 0.5
C22G G23C A43C G50C	≤ 0.5
C22G A57C	0.684
C22G A57G	0.676
C22A G58A C60U	≤ 0.5
C22G A42G C49U	0.712
C22G C27A C49A G56C A65G	0.746
C22G C46U G50A	0.719
C22G C31A A45U	0.621
C22G A42G U59A G68C	≤ 0.5
C22G C29G A43G G63U	≤ 0.5
C22G A57U A65C C66G	≤ 0.5
C22G C31G C62U A70U	≤ 0.5
C22A U28A G39C	≤ 0.5
C22G C29G A69U	0.626
C22G G23C C27A U28C	0.533
C22G G50A U59C	≤ 0.5
C22G G38C C60U	≤ 0.5
C22G C61G C62U	≤ 0.5
C22G A43U U54C C62U	≤ 0.5
C22A G25A C31G G48C	≤ 0.5
C22G G52C G58C A65U	0.592
C22G C24U U64C	0.538
C22G A69U	0.903

Variant	yeast fitness
C22G A69C	0.82
C22A C33G C60A C66G	≤ 0.5
C22A U28A U53G	≤ 0.5
C22G A36C A37C	≤ 0.5
C22A G23A C33U C34G G67C A69C	≤ 0.5
C22G C31G C55U C61G C62G	≤ 0.5
C22G G44C	0.942
C22A U47C C61G	≤ 0.5
C22A C33A C60A	0.642
C22G A45U G48C A57C G67U	≤ 0.5
C22G C31U C66G	0.512
C22G C61G	0.684
C22G A40U A43U C61U	≤ 0.5
C22G C30G U47C	≤ 0.5
C22G C24U C29U C33U A37C G52A C66U	≤ 0.5
C22G G51A A70U	0.665
C22G A45G	0.867
C22G C31U C46U A69U	0.526
C22G A42C C60G	≤ 0.5
C22A G23A C33U A42U	≤ 0.5
C22G A36C A40G G58C C60A	≤ 0.5
C22G C34A G56C	≤ 0.5
C22G C27A A65G	≤ 0.5
